The text below walks through data of ChEMBL document CHEMBL1150789, “Antiplasmodial activity of aryltetralone lignans from Holostylis reniformis” (Antimicrob Agents Chemother, 2007).

Where only a bound is given, the exact number is not on record here.

Series [1] in a line: Toxicity against human HepG2A16 cells assessed as cell death at 450 ug/ml by MTT method. It counts as cell-based.
Series [2] deals with Plasmodium falciparum. Nature of the series: Antiplasmodial activity growth inhibition of chloroquine-resistant Plasmodium falciparum BHz 26/86 after 72 hrs. The series is classed as functional, organism-based. To be noted: BHz 26/86, 72 h. In outline: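 Chloroquine-resistant Amazon isolate in continuous culture on human AB+ or A+ erythrocytes, RPMI 1640 + 10% human serum. Sorbitol-synchronized trophozoites at 1–2% parasitemia, 2.5% hematocrit. Compounds in 0.02% Tween 20, tested at 0.02 to 20 μM, 37°C. Growth inhibition versus drug-free control from blinded smear reading. IC50/IC90 by linear interpolation. Triplicate, three repeats.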

For `COc1ccc([C@@H]2c3cc(OC)c(OC)cc3C(=O)[C@@H](C)[C@H]2C)cc1OC`, the Activity in series [1] is listed as 30%. Also, in series [2], 630 nM corresponded to half-maximal inhibition (IC50) and it took 2.61 µM to reach the 90% level (IC90).
The corresponding values for `COc1ccc([C@@H]2c3cc4c(cc3C(=O)[C@@H](C)[C@H]2C)OCO4)cc1OC` are 30%, 8000 nM and 19.7 µM.
As for `CCN(CC)CCCC(C)Nc1ccnc2cc(Cl)ccc12` (centres undefined) [CHLOROQUINE], the 90% effect level in series [2] (IC90) was put at 0.7 µM.
For the compound `COc1ccc([C@@H]2c3cc(OC)c(OC)cc3C(=O)[C@H](C)[C@H]2C)cc1OC`, in series [1], the Activity is on record as 30%. For the same compound, in series [2], the half-maximal inhibitory concentration (IC50) (commonly the midpoint of a concentration-inhibition curve) is 200 nM and the IC90 (usually the point of the concentration-response curve where the effect stands at 90%) worked out at 3 µM.
Taken in the same sequence, the figures for `COc1cc2c(cc1OC)[C@@H](c1ccc3c(c1)OCO3)[C@H](C)[C@H](C)C2=O` were 30%, above 140000 nM and above 140 µM.
Taken in the same sequence, the figures for `COc1ccc([C@@H]2c3cc(OC)c(OC)cc3C(=O)[C@@H](C)[C@@H]2C)cc1OC` were 30%, 320 nM and 4.6 µM.
Taken in the same sequence, the figures for `COc1cc2c(cc1OC)[C@@H](c1ccc3c(c1)OCO3)[C@@H](C)[C@H](C)C2=O` were 30%, 260 nM and 3.35 µM.
